Results on four molecules are retold here after ChEMBL document CHEMBL1124440, “Resolved N,N-dialkylated 2-amino-8-hydroxytetralins: stereoselective interactions with 5-HT1A receptors in the brain” (J Med Chem, 1989).

Molecules are shown by their SMILES.

In assay [1] the target is T1, Tryptophan 5-hydroxylase 1 (Rattus norvegicus) (UniProt P09810).
T1 sequence (whole entry): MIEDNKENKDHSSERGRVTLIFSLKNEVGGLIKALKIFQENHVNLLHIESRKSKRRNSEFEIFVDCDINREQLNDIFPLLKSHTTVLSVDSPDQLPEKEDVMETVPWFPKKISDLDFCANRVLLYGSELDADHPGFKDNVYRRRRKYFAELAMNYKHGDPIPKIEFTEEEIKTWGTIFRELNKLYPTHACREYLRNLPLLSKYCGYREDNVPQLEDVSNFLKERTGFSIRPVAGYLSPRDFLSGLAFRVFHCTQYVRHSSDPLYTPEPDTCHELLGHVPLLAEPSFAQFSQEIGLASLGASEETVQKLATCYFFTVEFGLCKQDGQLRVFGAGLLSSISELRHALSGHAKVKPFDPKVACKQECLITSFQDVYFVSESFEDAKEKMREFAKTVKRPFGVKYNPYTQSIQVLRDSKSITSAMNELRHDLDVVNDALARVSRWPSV
The assay can be described thus: Compound was tested for its effect on NSD 1015 induced accumulation of 5-HTP in rats corpus striatum at a dosage of 0.10 umol/kg. In kind it is functional, tissue-based. An outline of the steps:
(§1)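 Rats given test drug s.c. in the neck as hydrochloride (5 mL/kg), not reserpine-pretreated; 30 min later NSD 1015 (60 mg/kg, i.e. 287 μmol/kg sc), killed 30 min after that. Brain regions dissected. 5-HTP measured by ion-pair reversed-phase HPLC with electrochemical detection. Mean ± SEM, n = 15 controls, 3–5 per dose; ANOVA with Dunnett's t test vs controls.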

The target of assay [2] is T1, Tryptophan 5-hydroxylase 1 (Rattus norvegicus). The assay can be described thus: Compound was tested for its effect on NSD 1015 induced accumulation of 5-HTP in rats in corpus striatum at a dosage of 0.32 umol/kg. It is filed as functional, tissue-based. The method, boiled down: as §1
Assay [3] shares this target. The assay is described as follows: Approximate dose levels for a half maximal reduction of 5-HTP levels. It is filed as functional. An outline of the steps: as §1
The target is the same in assay [4]. The assay is described as follows: Compound was tested for its effect on NSD 1015 induced accumulation of 5-HTP(ng/g) in rats in corpus striatum at a dosage of 0.032 umol/kg. It is filed as functional. The method, boiled down: as §1
Assay [5] has the same target. The assay can be described thus: Compound was tested for its effect on NSD 1015 induced accumulation of 5-HTP(ng/g) in rats in limbic system at a dosage of 0.032 umol/kg. In kind it is functional. An outline of the steps: as §1
Assay [6] has the same target. The assay is described as follows: Compound was tested for its effect on NSD 1015 induced accumulation of 5-HTP(ng/g) in rats in limbic system at a dosage of 0.10 umol/kg. In kind it is functional, tissue-based. An outline of the steps: as §1
For assay [7] the target is unchanged. The assay is described as follows: Compound was tested for its effect on NSD 1015 induced accumulation of 5-HTP(ng/g) in rats in limbic system at a dosage of 0.32 umol/kg. It is filed as functional, tissue-based. The method, boiled down: as §1
In assay [8] the test system is Rattus norvegicus. The assay is described as follows: No of rats exhibiting 5-HT motor syndrome tested in reserpinized rats at a subcutaneous dose of a. 0.1 umol/kg; 0 rats out of 4 showed activity. In kind it is functional.
Assay [9] concerns Rattus norvegicus. The assay can be described thus: No of rats exhibiting 5-HT motor syndrome tested in reserpinized rats at a subcutaneous dose of 0.32 umol/kg; 4 rats out of 4 showed activity. In kind it is functional.
The target of assay [10] is T1, Tryptophan 5-hydroxylase 1 (Rattus norvegicus). The assay is described as follows: Compound was tested for its effect on NSD 1015 induced accumulation of 5-HTP(ng/g) in rats in corpus striatum at a dosage of 1.0 umol/kg. In kind it is functional. An outline of the steps:
as §1

For assay [11] the target is unchanged. The assay can be described thus: Compound was tested for its effect on NSD 1015 induced accumulation of 5-HTP(ng/g) in rats in limbic system at a dosage of 1.0 umol/kg. In kind it is functional, tissue-based. The method, boiled down:
as §1

The test system of assay [12] is Rattus norvegicus. The assay can be described thus: No of rats exhibiting 5-HT motor syndrome tested in reserpinized rats at a subcutaneous dose of 1.0 umol/kg; 4 rats out of 5 showed activity. In kind it is functional.
In assay [13] the test system is Rattus norvegicus. The assay is described as follows: No of rats exhibiting 5-HT motor syndrome tested in reserpinized rats at a subcutaneous dose of 0.32 umol/kg; 0 rats out of 5 showed activity. In kind it is functional.
Assay [14] addresses T2, 5-hydroxytryptamine receptor 1A (Rattus norvegicus, UniProt P19327).
T2 sequence (P19327 whole entry): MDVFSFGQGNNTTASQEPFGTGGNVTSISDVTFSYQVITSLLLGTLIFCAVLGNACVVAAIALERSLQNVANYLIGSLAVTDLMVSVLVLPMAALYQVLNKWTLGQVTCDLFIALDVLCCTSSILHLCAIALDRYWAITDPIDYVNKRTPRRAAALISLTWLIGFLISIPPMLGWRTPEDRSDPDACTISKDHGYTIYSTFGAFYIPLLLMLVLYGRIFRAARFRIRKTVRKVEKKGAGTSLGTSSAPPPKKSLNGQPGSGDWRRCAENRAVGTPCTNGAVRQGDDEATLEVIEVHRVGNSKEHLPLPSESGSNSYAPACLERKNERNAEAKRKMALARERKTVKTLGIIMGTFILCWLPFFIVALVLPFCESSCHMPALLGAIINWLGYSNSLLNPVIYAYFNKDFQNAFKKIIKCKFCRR
The assay can be described thus: Concentration of compound required to inhibit cortical 5-hydroxytryptamine 1A receptor binding sites in rat brain was evaluated. It is filed as tissue-based.

Assay [15] relates to Rattus norvegicus. The assay is described as follows: No of rats exhibiting 5-HT motor syndrome tested in reserpinized rats at a subcutaneous dose of 0.32 umol/kg; 4 rats out of 4 showd activity. It is filed as functional.
In assay [16] the test system is Rattus norvegicus. The assay is described as follows: No of rats exhibiting 5-HT motor syndrome tested in reserpinized rats at a subcutaneous dose of 1.0 umol/kg; 3 rats out of 3 showed activity. In kind it is functional.
Assay [17] deals with T1, Tryptophan 5-hydroxylase 1 (Rattus norvegicus). The assay can be described thus: Compound was tested for its effect on NSD 1015 induced accumulation of 5-HTP(ng/g) in rats in limbic system at a dosage of 32 umol/kg. It is filed as functional, tissue-based. The method, boiled down: as §1
Assay [18] has the same target. The assay is described as follows: Compound was tested for its effect on NSD 1015 induced accumulation of 5-HTP(ng/g) in rats in corpus striatum at a dosage of 10 umol/kg. In kind it is functional. An outline of the steps:
as §1

Assay [19] has the same target. The assay can be described thus: Compound was tested for its effect on NSD 1015 induced accumulation of 5-HTP(ng/g) in rats in corpus striatum at a dosage of 3.2 umol/kg. It is filed as functional. An outline of the steps:
as §1

Assay [20] shares this target. The assay can be described thus: Compound was tested for its effect on NSD 1015 induced accumulation of 5-HTP(ng/g) in rats in corpus striatum at a dosage of 32 umol/kg. It is filed as functional, tissue-based. The method, boiled down:
as §1

Assay [21] shares this target. The assay is described as follows: Compound was tested for its effect on NSD 1015 induced accumulation of 5-HTP(ng/g) in rats in limbic system at a dosage of 10 umol/kg. In kind it is functional, tissue-based. The method, boiled down:
as §1

The target is the same in assay [22]. The assay can be described thus: Compound was tested for its effect on NSD 1015 induced accumulation of 5-HTP(ng/g) in rats in limbic system at a dosage of 3.2 umol/kg. It is filed as functional, tissue-based. An outline of the steps:
as §1

In assay [23] the test system is Rattus norvegicus. The assay can be described thus: No of rats exhibiting 5-HT motor syndrome tested in reserpinized rats at a subcutaneous dose of 1.0 umol/kg; o rats out of 3 showed activity. It is filed as functional.
Assay [24] concerns Rattus norvegicus. The assay is described as follows: No of rats exhibiting 5-HT motor syndrome tested in reserpinized rats at a subcutaneous dose of 10 umol/kg; 4 rats out of 5 showed activity. It is filed as functional.
Assay [25] concerns Rattus norvegicus. The assay is described as follows: No of rats exhibiting 5-HT motor syndrome tested in reserpinized rats at a subcutaneous dose of 3.2 umol/kg; 0 rats out of 5 showed activity. In kind it is functional.

What is called ED50 is the dose that gives a 50% effect, or the effect in half of the subjects. `CCCN(CCC)[C@@H]1CCc2cccc(O)c2C1`: the Activity is 78 ng/g in [1]; 52 ng/g in assay [2]; 87 ng/g in [4]; 163 ng/g in assay [5]; 119 ng/g in assay [6]; 86 ng/g in [7]. The values for the Activity in the assay with Rattus norvegicus [8] and in the assay with Rattus norvegicus [9] were 0 and 4, respectively. In addition, the 50% effect level in assay [3] (ED50) was put at a dose of 0.1 µmol/kg.

Consider `CCCN(CCC)[C@H]1CCc2cccc(O)c2C1`, for which the Activity in assay [1] is 94 ng/g; in [2], 61 ng/g; in assay [4] it was 95 ng/g; in [10], 53 ng/g; in assay [5], 157 ng/g; in assay [6], 154 ng/g. Also, the Activity in assay [7] is 114 ng/g; in assay [11], 75 ng/g; in the assay on Rattus norvegicus [12], 4; in the assay with Rattus norvegicus [13] it was 0. The molecule also displayed an ED50 in [3] of 0.2 µmol/kg.

A word on the IC50: it is the concentration at which inhibition is half-maximal. The low end stands for greater potency in that assay, the high end for weaker potency in that assay. Take `CCN(CC)[C@@H]1CCc2cccc(O)c2C1`: the IC50 in assay [14] was determined as 9.65 nM. Moreover, the Activity in [1] turned out to be 68 ng/g; in [2], 50 ng/g; in [4] it was 87 ng/g; in assay [10], 47 ng/g; in assay [5] it was 131 ng/g; in assay [6], 110 ng/g. The Activity was found to be 70 ng/g in [7]; 72 ng/g in assay [11]; 0 with Rattus norvegicus [8]; 4 in the assay on Rattus norvegicus [15]; 3 in the assay with Rattus norvegicus [16]. In assay [3], the ED50 amounted to 0.05 µmol/kg.

`CCN(CC)[C@H]1CCc2cccc(O)c2C1` had an IC50 in assay [14] of 114 nM. Also, the Activity in assay [17] is 74 ng/g; in [10], 85 ng/g; in [18], 55 ng/g; in assay [19] it was 74 ng/g; in assay [20] it was 46 ng/g; in assay [11], 135 ng/g. Moreover, the Activity in assay [21] is 86 ng/g; in assay [22], 107 ng/g; in the assay on Rattus norvegicus [23], 0; in the assay on Rattus norvegicus [24] it was 4; with Rattus norvegicus [25], 0. For the same molecule, the ED50 in assay [3] is 3 µmol/kg.
